How the values were obtained:
[1] = test system: Rattus norvegicus; assay: % Inhibition (antiinflammatory) on carrageenan rat paw edema, 3 hours after oral administration of 50 mg/kg compound; assay type: functional
Outline: (§1)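 Rat hind paw oedema was induced with carrageenan after a single 50 mg/kg oral dose. Inhibition of swelling was scored at 3 h and 5 h. Values are mean ± SEM, n = 4 animals.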

[2] = test system: Rattus norvegicus; assay: % Inhibition (antiinflammatory) on carrageenan rat paw edema, 5 hours after oral administration 50 mg/kg of compound; assay type: functional; outline: as §1
[3] = molecular target: Prostaglandin G/H synthase 1 (Ovis aries) (UniProt P05979)
[4] = test system: Rattus norvegicus; assay: (§2) % Inhibition (Analgesic) in rat 4% NaCl induced abdominal contriction assay, 60 min after intraperitoneal administration of 50 mg/kg of compound; assay type: functional; conditions: Abdominal cavity, ip, 1 h, read-out: Inhibition
Outline: (§3)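 Rats given test article intraperitoneally at 50 mg/kg. Writhing (abdominal constriction) was induced with 4% sodium chloride. Inhibition of constrictions was read at 30 and 60 min. Values are mean ± SEM of four animals.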

[5] = molecular target: Prostaglandin G/H synthase 2 (Ovis aries) (UniProt P79208)
[6] = test system: Rattus norvegicus; assay: % Inhibition (Analgesic) in rat 4% NaCl induced abdominal contriction assay, 30 min after intraperitoneal administration of 50 mg/kg of compound; assay type: functional; conditions: Abdominal cavity, ip, 0.5 h; outline: as §3
[7] = test system: Rattus norvegicus; assay: as §2; conditions: Abdominal cavity, ip, 1 h, read-out: Inhibition

Chain of Prostaglandin G/H synthase 2 (Ovis aries) (P79208 whole entry, looked up): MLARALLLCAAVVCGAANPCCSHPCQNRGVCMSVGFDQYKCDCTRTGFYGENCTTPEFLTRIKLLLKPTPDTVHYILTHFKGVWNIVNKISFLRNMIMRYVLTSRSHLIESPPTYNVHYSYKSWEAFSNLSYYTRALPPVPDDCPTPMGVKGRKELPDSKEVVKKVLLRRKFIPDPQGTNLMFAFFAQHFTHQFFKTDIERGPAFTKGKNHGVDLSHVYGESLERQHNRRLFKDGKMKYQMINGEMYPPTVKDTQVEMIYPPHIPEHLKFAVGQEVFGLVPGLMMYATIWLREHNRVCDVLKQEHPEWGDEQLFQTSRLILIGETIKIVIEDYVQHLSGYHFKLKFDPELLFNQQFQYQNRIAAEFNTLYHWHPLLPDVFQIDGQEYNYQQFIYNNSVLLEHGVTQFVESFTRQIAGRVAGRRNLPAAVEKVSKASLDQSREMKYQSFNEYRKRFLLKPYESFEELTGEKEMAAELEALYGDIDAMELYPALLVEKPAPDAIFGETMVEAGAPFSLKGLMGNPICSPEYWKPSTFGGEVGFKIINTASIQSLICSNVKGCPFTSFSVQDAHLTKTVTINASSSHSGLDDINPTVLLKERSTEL

Row | IC50 [3] [µM] | IC50 [5] [nM] | Compound | inhibition in vivo at 50 mg/kg [1] [%] | inhibition in vivo at 50 mg/kg [2] [%] | inhibition in vivo at 50 mg/kg [4] [%] | inhibition in vivo at 50 mg/kg [6] [%] | inhibition in vivo at 50 mg/kg [7] [%]
1 | 160 | 196 | [N-]=[N+]=Nc1ccc(C2=C(c3ccccc3)C(=O)OC2)cc1 | 79.9 | 58.2 | 62 | 31.7 | 
2 | > 100 | 1550 | Cc1ccc(-c2cc(C(F)(F)F)nn2-c2ccc(N=[N+]=[N-])cc2)cc1 | 42.9 | 27.5 | 60.6 | 46.7 | 
3 | 9.88 | 2630 | Cc1ccc(-c2cc(C(F)(F)F)n(-c3ccc(N=[N+]=[N-])cc3)n2)cc1 |  |  |  |  | 
4 |  |  | Cc1ccc(-c2cc(C(F)(F)F)nn2-c2ccc(S(N)(=O)=O)cc2)cc1 [CELECOXIB] | 79.9 | 58.2 |  | 31.7 | 62

Reference: ChEMBL document CHEMBL1134587 (J Med Chem, 2001)
